Reference: paper PMC6519384 (Andrology, 2018)

Key:
blood esterases = test: Ex vivo addition of DMAU to blood in different blood collection tubes; type: in vitro ADME, human; settings: for Reduction of conversion of DMAU to DMA in NaF tubes: NaF 15 mg/mL blood; for Reduction of conversion of DMAU to DMA in NaF tubes / DMA level: 60 min at RT; for DMA level: plain tube
Outline: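 Freshly drawn venous whole blood from healthy men is split into 2 mL aliquots in plain or esterase-inhibitor tubes, in duplicate. DMAU in methanol is added to 125–1000 ng/mL and held 30 or 60 min at 4 °C or 60 min at 23 °C before centrifugation. DMA is extracted twice with MTBE/hexane (50:50) and run by LC‑MS/MS. Duplicates are averaged and results given as % difference vs plain tube under the same conditions.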

[1] = Single oral dose of 200 mg DMAU in healthy men; type: in vivo, human; settings: oral 200 mg DMAU
Outline: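 Fifteen healthy men took 200 mg DMAU orally after a meal, in castor oil/benzyl benzoate or as capsule powder. Ten blood draws over 24 h went into plain tubes (kept at RT) and NaF‑containing tubes (4 °C), each held 30 min before centrifugation. DMA and DMAU were measured by LC‑MS/MS. The plain minus NaF‑EDTA DMA difference was regressed on average DMAU, split at 10 ng/mL.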

[2] = DMAU added to serum with increasing NaF, DMA measured; type: in vitro ADME, human; settings: Table S1, Experiment 3
[3] = DMAU 300 ng/mL, K2EDTA (1.8 mg/mL) tube, 30 min 4 °C
[4] = DMAU 300 ng/mL, K2EDTA (1.8 mg/mL) tube, 60 min 4 °C
[5] = DMAU 300 ng/mL, K2EDTA (1.8 mg/mL) tube, 60 min RT
[6] = DMAU 300 ng/mL, NaF (1.5 mg/mL) + Na2EDTA (3 mg/mL) tube, 30 min 4 °C
[7] = DMAU 300 ng/mL, NaF (1.5 mg/mL) + Na2EDTA (3 mg/mL) tube, 60 min 4 °C
[8] = DMAU 300 ng/mL, NaF (5 mg/mL) + K2Oxalate (4 mg/mL) tube, 60 min 4 °C
[9] = DMAU 300 ng/mL, NaF (5 mg/mL) + K2Oxalate (4 mg/mL) tube, 60 min RT
[10] = DMAU 300 ng/mL, P800 tube, 30 min 4 °C
[11] = DMAU 300 ng/mL, P800 tube, 60 min 4 °C
[12] = DMAU 300 ng/mL, P800 tube, 60 min RT
[13] = DMAU 600 ng/mL, K2EDTA (1.8 mg/mL) tube, 30 min 4 °C
[14] = DMAU 600 ng/mL, K2EDTA (1.8 mg/mL) tube, 60 min 4 °C
[15] = DMAU 600 ng/mL, K2EDTA (1.8 mg/mL) tube, 60 min RT
[16] = DMAU 600 ng/mL, NaF (1.5 mg/mL) + Na2EDTA (3 mg/mL) tube, 30 min 4 °C
[17] = DMAU 600 ng/mL, NaF (1.5 mg/mL) + Na2EDTA (3 mg/mL) tube, 60 min 4 °C
[18] = DMAU 600 ng/mL, NaF (1.5 mg/mL) + Na2EDTA (3 mg/mL) tube, 60 min RT
[19] = DMAU 600 ng/mL, NaF (5 mg/mL) + K2Oxalate (4 mg/mL) tube, 30 min 4 °C
[20] = DMAU 600 ng/mL, NaF (5 mg/mL) + K2Oxalate (4 mg/mL) tube, 60 min 4 °C
[21] = DMAU 600 ng/mL, NaF (5 mg/mL) + K2Oxalate (4 mg/mL) tube, 60 min RT
[22] = DMAU 600 ng/mL, P800 tube, 30 min 4 °C
[23] = DMAU 600 ng/mL, P800 tube, 60 min 4 °C
[24] = DMAU 600 ng/mL, P800 tube, 60 min RT

With `CCCCCCCCCCC(=O)O[C@H]1CC[C@H]2[C@H]3[C@H]([C@@H](C)C[C@]12C)[C@H]1CCC(=O)C=C1C[C@H]3C` [DMAU, dimethandrolone undecanoate] the “Reduction of conversion of DMAU to DMA in NaF tubes” value (“Reduction of conversion of DMAU” for short) (blood esterases; DMAU 125 ng/mL) was 72%, the DMA level (blood esterases; DMAU 125 ng/mL) was 1.57 ng/mL and the “Reduction of conversion of DMAU” value (blood esterases; DMAU 250 ng/mL) was 61.3%. For the same molecule, the DMA level (blood esterases; DMAU 250 ng/mL) was 2.79 ng/mL, the “% difference vs. Plain” value (blood esterases; [3]) was −56.1% and the DMA (blood esterases; [3]) was 1.4 ng/mL. The “% difference vs. Plain” value (blood esterases; [4]) was −76.5%, the DMA (blood esterases; [4]) was 1.4 ng/mL and the “% difference vs. Plain” value (blood esterases; [5]) was “+15.2%”. The DMA (blood esterases; [5]) was 9.7 ng/mL, the “% difference vs. Plain” value (blood esterases; [6]) was −80.6% and the DMA (blood esterases; [6]) was 0.6 ng/mL. For the same molecule, the “% difference vs. Plain” value (blood esterases; [7]) was −77.3%, the DMA (blood esterases; [7]) was 1.3 ng/mL and the DMA (blood esterases; DMAU 300 ng/mL, NaF (5 mg/mL) + K2Oxalate (4 mg/mL) tube, 30 min 4 °C) was “LLOQ”. The “% difference vs. Plain” value (blood esterases; [8]) was −82.2%, the DMA (blood esterases; [8]) was 1 ng/mL and the “% difference vs. Plain” value (blood esterases; [9]) was −31.9%. The DMA (blood esterases; [9]) was 5.7 ng/mL, the “% difference vs. Plain” value (blood esterases; [10]) was −78.1% and the DMA (blood esterases; [10]) was 0.7 ng/mL. For the same molecule, the “% difference vs. Plain” value (blood esterases; [11]) was −84.2%, the DMA (blood esterases; [11]) was 0.9 ng/mL and the “% difference vs. Plain” value (blood esterases; [12]) was −20.6%. The DMA (blood esterases; [12]) was 6.7 ng/mL, the DMA (blood esterases; DMAU 300 ng/mL, Plain tube, 30 min 4 °C) was 3.3 ng/mL and the DMA (blood esterases; DMAU 300 ng/mL, Plain tube, 60 min 4 °C) was 5.9 ng/mL. The DMA (blood esterases; DMAU 300 ng/mL, Plain tube, 60 min RT) was 8.4 ng/mL, the “Reduction of conversion of DMAU” value (blood esterases; DMAU 500 ng/mL) was 54.3% and the DMA level (blood esterases; DMAU 500 ng/mL) was 5.54 ng/mL. The “% difference vs. Plain” value (blood esterases; [13]) was −17.1%, the DMA (blood esterases; [13]) was 1.2 ng/mL and the “% difference vs. Plain” value (blood esterases; [14]) was −46.4%. The DMA (blood esterases; [14]) was 2.3 ng/mL, the “% difference vs. Plain” value (blood esterases; [15]) was “+13.4%” and the DMA (blood esterases; [15]) was 16.5 ng/mL. The “% difference vs. Plain” value (blood esterases; [16]) was −30.0%, the DMA (blood esterases; [16]) was 1 ng/mL and the “% difference vs. Plain” value (blood esterases; [17]) was −43.5%. For the same molecule, the DMA (blood esterases; [17]) was 2.4 ng/mL, the “% difference vs. Plain” value (blood esterases; [18]) was −29.4% and the DMA (blood esterases; [18]) was 10.2 ng/mL. For the same molecule, the “% difference vs. Plain” value (blood esterases; [19]) was −38.7%, the DMA (blood esterases; [19]) was 0.9 ng/mL and the “% difference vs. Plain” value (blood esterases; [20]) was −72.7%. The DMA (blood esterases; [20]) was 1.2 ng/mL, the “% difference vs. Plain” value (blood esterases; [21]) was −34.1% and the DMA (blood esterases; [21]) was 9.6 ng/mL. For the same molecule, the “% difference vs. Plain” value (blood esterases; [22]) was −42.5%, the DMA (blood esterases; [22]) was 0.9 ng/mL and the “% difference vs. Plain” value (blood esterases; [23]) was −67.1%. For the same molecule, the DMA (blood esterases; [23]) was 1.4 ng/mL, the “% difference vs. Plain” value (blood esterases; [24]) was −25.9% and the DMA (blood esterases; [24]) was 10.8 ng/mL. For the same molecule, the DMA (blood esterases; DMAU 600 ng/mL, Plain tube, 30 min 4 °C) was 1.5 ng/mL, the DMA (blood esterases; DMAU 600 ng/mL, Plain tube, 60 min 4 °C) was 4.3 ng/mL and the DMA (blood esterases; DMAU 600 ng/mL, Plain tube, 60 min RT) was 14.5 ng/mL. The “Reduction of conversion of DMAU” value (blood esterases; DMAU 1000 ng/mL) was 48.8%, the DMA level (blood esterases; DMAU 1000 ng/mL) was 8.82 ng/mL and the “Reduction of overestimation of DMA by collecting blood into NaF tubes” value (blood esterases; increasing amounts of DMAU added to blood) was 30–85%. The “Difference in DMA concentrations between plain and NaF‐EDTA tubes” value ([1]; DMAU concentrations above 10 ng/mL) was 22%, the “Mean difference in DMA concentrations between plain and NaF‐EDTA tubes” value ([1]; DMAU concentrations below 10 ng/mL) was roughly 0% and the “Conversion of DMAU to DMA in serum” value [2] was “no conversion”.
